Assay [1] deals with Human immunodeficiency virus 1. The experiment in a line: Inhibitory activity against HIV-1 mutant strain 100I. In kind it is functional, organism-based. In outline:
(§1)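 Mutant HIV-1 made by recombining mutant PR-RT sequence into a PR-RT-deleted HXB2 proviral clone. Serial compound concentrations plated, then virus (200 CCID50/well) and MT4 cells (30 000 cells/well; RPMI 1640, 10% FCS) added; 5 days at 37 °C, 5% CO2; viability read by MTT. EC50 = concentration giving 50% infection versus drug-free control; mock-infected cultures run in parallel for toxicity.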

In assay [2] the test system is Human immunodeficiency virus 1. Nature of the assay: Inhibitory activity against HIV-1 mutant strain 106A. In kind it is functional, organism-based. In outline:
as §1

Assay [3] deals with Human immunodeficiency virus 1. The experiment in a line: Inhibitory activity against HIV-1 mutant strain 190A. The class given is functional, organism-based. In outline: as §1
The subject of assay [4] is Human immunodeficiency virus 1. Nature of the assay: Inhibitory activity against HIV-1 double mutants strain 227L and 106A. The class given is functional, organism-based. In outline:
as §1

Assay [5] relates to Human immunodeficiency virus 1. The experiment in a line: Inhibitory activity against HIV-1 double mutants strain 103N and 181C. In kind it is functional, organism-based. The method, boiled down: as §1
The test system of assay [6] is Human immunodeficiency virus 1. The experiment in a line: Inhibitory activity against HIV-1 mutant strain 101E. The class given is functional, organism-based. The method, boiled down: as §1
The test system of assay [7] is Human immunodeficiency virus 1. The experiment in a line: Inhibitory activity against HIV-1 mutant strain 227C. The class given is functional, organism-based. In outline:
as §1

Assay [8] relates to Human immunodeficiency virus 1. The experiment in a line: Inhibitory activity against HIV-1 mutant strain 103N. In kind it is functional, organism-based. The method, boiled down: as §1
Assay [9] concerns Human immunodeficiency virus 1. The experiment in a line: Inhibitory activity against wild type HIV-1 LAI cell line. The class given is functional, organism-based. The note with it: Human immunodeficiency virus 1, LAI. The method, boiled down: (§2)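 MT4 human T-lymphoblastoid cells were grown in RPMI 1640 with 10% fetal calf serum and antibiotics at 37 °C and 5% CO2. A compound concentration series was combined with HIV-1 LAI at 200 CCID50/well and 30 000 cells/well. Mock-infected cultures with the same concentrations were run in parallel to measure cytotoxicity. After 5 days, cell viability was read by MTT colorimetry. EC50 is the concentration giving 50% infection versus the drug-free control.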

Assay [10] has as its system Human immunodeficiency virus 1. The experiment in a line: Inhibitory activity against HIV-1 mutant strain 190S. The class given is functional, organism-based. In outline:
as §1

Assay [11] relates to Human immunodeficiency virus 1. The experiment in a line: Selectivity index of cytotoxic activity (CC50) to inhibitory activity (IC50) relative to LAI cell line. The class given is functional. In outline: as §2
Assay [12] relates to Human immunodeficiency virus 1. Nature of the assay: Inhibitory activity against HIV-1 mutant strain 188L. The class given is functional, organism-based. In outline:
as §1

For assay [13], the system named is Human immunodeficiency virus 1. Nature of the assay: Inhibitory activity against HIV-1 mutant strain 179E. The class given is functional, organism-based. The method, boiled down: as §1
The subject of assay [14] is Human immunodeficiency virus 1. The experiment in a line: Inhibitory activity against HIV-1 double mutants strain 101E and 103N. In kind it is functional, organism-based. The method, boiled down: as §1
Assay [15] concerns Human immunodeficiency virus 1. The experiment in a line: Inhibitory activity against HIV-1 mutant strain 181C. The class given is functional, organism-based. In outline:
as §1

For assay [16], the system named is Human immunodeficiency virus 1. The experiment in a line: Inhibitory activity against HIV-1 double mutants strain 100I and 103N. The class given is functional, organism-based. In outline: as §1
Assay [17] has as its system Human immunodeficiency virus 1. Nature of the assay: Inhibitory activity against HIV-1 mutant strain 138K. The class given is functional, organism-based. In outline:
as §1

The IC50 is the point on the concentration scale where inhibition reaches its midpoint. A low value points to higher potency. Take `CCc1c(C)nc(O)c(N(C)C)c1Cc1cccc(/C=C/C#N)c1`: the concentration for half-maximal inhibition (IC50) in [1] is 10 nM; in assay [2] it was 2 nM; in assay [3], 8 nM; in [4] it was 3160 nM; in [5], 30 nM; in assay [6], 6 nM. Besides, the IC50 is 390 nM in assay [7]; 2 nM in assay [8]; 0.4 nM in [9]; 40 nM in [10]; 150 nM in assay [12]; 1 nM in assay [13]. Further, the IC50 in assay [14] amounted to 20 nM; in [15], 10 nM; in [16] it was 30 nM; in assay [17], 3 nM. The same molecule had a Selectivity index in assay [11] of 25100.

These data come from ChEMBL document CHEMBL1138799, “4-benzyl- and 4-benzoyl-3-dimethylaminopyridin-2(1H)-ones, a new family of potent anti-HIV agents: optimization and in vitro evaluation against clinically important HIV mutant strains” (J Med Chem, 2004).
